≈ marks a conversion by molar mass, not a printed value. Calls of active or inactive are those of the source. The calls are words filed in the database; no cut-off is given here.
How the values were obtained:
Staphylococcus aureus [1] = test: Antibacterial activity against Staphylococcus aureus USA300 UAMS-1625 assessed as fold increase in MIC incubated for 20 hrs by CLSI based microbroth dilution method relative to rifabutin; format: functional
In short: (§1)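 CLSI broth microdilution in CAMHB against S. aureus USA300 UAMS-1625. Compounds in 2-fold dilution series; inoculum 5×10^5 CFU/mL. Incubated without shaking at 35 °C for 20 h. MIC read visually as the lowest concentration preventing visible growth. Fold changes are relative to the rifabutin MIC.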

Acinetobacter baumannii [2] = test: Antibacterial activity against Acinetobacter baumannii HUMC1 cultured in RPMI 1640 medium supplemented with 10% FCS assessed as bacterial growth inhibition incubated for 20 hrs by CLSI based microbroth dilution method; format: functional; settings: Acinetobacter baumannii
In short: (§2)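 CLSI broth microdilution in RPMI 1640 + 10% FCS in place of CAMHB. Compounds in 2-fold dilution series; inoculum 5×10^5 CFU/mL. Plates held static at 35 °C for 20 h. MIC read visually as the lowest concentration with no visible growth. […] is the reciprocal of this MIC.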

[3] = Inhibition of transcription in Acinetobacter baumannii HUMC1 using pVT784 as reporter plasmid preincubated for 30 mins followed by reporter plasmid addition and measured after 60 mins by Nano-Glo luciferase assay; format: functional
In short: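 Cell-free transcription/translation used A. baumannii HUMC1 extract at 1.2 mg/mL, with extract from 2xYT+P culture after a run-off step and dialysis at pH 8.2. Compound was preincubated with extract for 30 min on ice. Reporter plasmid (0.5 nM) was then added and luminescence read after 60 min at 25 °C. Compounds were tested at 8 to 0.002 mg/L in triplicate. IC50 was fit from no-compound-normalized signal.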

[4] = Drug accumulation in Acinetobacter baumannii HUMC1 cultured in iron-limited RPMI medium supplemented with 10% FCS measured per 5 ml of culture medium at 0.05 uM incubated for 10 mins by LC-MS/MS analysis; format: ADME
In short: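 5 mL of suspension was dosed from DMSO stocks (0.002–5 mM) and shaken at 150 rpm for 10 min at 37 °C. Cells were pelleted, washed, and lysed (sucrose/EDTA). LC-MS/MS MRM quantitation used caffeine-normalized standard curves in spiked lysate. Reported as amount per 5 mL; n≥2 independent replicates.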

Acinetobacter baumannii [5] = test: Antibacterial activity against Acinetobacter baumannii HUMC1 cultured in iron-limited RPMI medium supplemented with 10% FCS assessed as inverse MIC incubated for 20 hrs by CLSI based microbroth dilution method; format: functional; in short: as §2
Staphylococcus aureus [6] = test: Antibacterial activity against Staphylococcus aureus USA300 UAMS-1625 assessed as fold reduction in MIC incubated for 20 hrs by CLSI based microbroth dilution method relative to rifabutin; format: functional; in short: as §1
Acinetobacter baumannii [7] = test: Antibacterial activity against Acinetobacter baumannii HUMC1 harboring FhuE deletion mutant assessed as bacterial growth inhibition incubated for 20 hrs by CLSI based microbroth dilution method; format: functional
In short: (§3)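 Microbroth dilution per CLSI in RPMI 1640 + 10% FCS (in place of CAMHB). Compounds as 2-fold serial dilutions; inoculum 5×10^5 CFU/mL of previously described HUMC1-derived mutant strains. Incubated static at 35 °C for 20 h. MIC read visually as lowest concentration preventing visible growth.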

Acinetobacter baumannii [8] = test: Antibacterial activity against Acinetobacter baumannii HUMC1 harboring RpoB H535C mutant assessed as bacterial growth inhibition incubated for 20 hrs by CLSI based microbroth dilution method; format: functional; in short: as §3
Acinetobacter baumannii [9] = test: Antibacterial activity against Acinetobacter baumannii HUMC1 harboring RpoB H535Q mutant assessed as bacterial growth inhibition incubated for 20 hrs by CLSI based microbroth dilution method; format: functional; in short: as §3
Acinetobacter baumannii [10] = test: Antibacterial activity against Acinetobacter baumannii HUMC1 harboring RpoB H535Q mutant assessed as fold reduction in MIC incubated for 20 hrs by CLSI based microbroth dilution method relative to rifabutin; format: functional
Acinetobacter baumannii [11] = test: Antibacterial activity against Acinetobacter baumannii HUMC1 harboring RpoB H535C mutant assessed as fold reduction in MIC incubated for 20 hrs by CLSI based microbroth dilution method relative to rifabutin; format: functional
Staphylococcus aureus [12] = test: Antibacterial activity against Staphylococcus aureus USA300 UAMS-1625 assessed as bacterial growth inhibition incubated for 20 hrs by CLSI based microbroth dilution method; format: functional; in short: as §1

SMILES	MIC (Acinetobacter baumannii [2]; HUMC1, 20 h, read-out: MIC)	IC50 [3]	1/MIC (Acinetobacter baumannii [5])	fold change (FC) (Staphylococcus aureus [6])	MIC (Acinetobacter baumannii [7])	other results
CO[C@H]1/C=C/O[C@@]2(C)Oc3c(C)c(O)c4c(O)c(c(/C=N/N5CCN(C)CC5)c(O)c4c3C2=O)NC(=O)/C(C)=C\C=C\[C@H](C)[C@H](O)[C@@H](C)[C@@H](O)[C@@H](C)[C@H](OC(C)=O)[C@@H]1C [RIFAMPIN]	–	0.07 µg/mL (≈ 0.0851 µM)	0.25 L/mg	–	–	Drug uptake ([4]; BLD = below limit of detection): Bld; MIC (Acinetobacter baumannii [2]; HUMC1, read-out: MIC): 4 µg/mL (≈ 4.86 µM)
CO[C@H]1/C=C/O[C@@]2(C)Oc3c(C)c(O)c4c(c3C2=O)C2=NC3(CCN(C(C)C)CC3)NC2=C(NC(=O)/C(C)=C\C=C\[C@H](C)[C@H](O)[C@@H](C)[C@@H](O)[C@@H](C)[C@H](OC(C)=O)[C@@H]1C)C4=O	0.002 µg/mL (≈ 0.0024 µM)	–	–	2	0.5 µg/mL (≈ 0.6 µM)	–
CO[C@H]1/C=C/O[C@@]2(C)Oc3c(C)c(O)c4c(c3C2=O)C2=NC3(CCN(C5CC5)CC3)NC2=C(NC(=O)/C(C)=C\C=C\[C@H](C)[C@H](O)[C@@H](C)[C@@H](O)[C@@H](C)[C@H](OC(C)=O)[C@@H]1C)C4=O (stereo in doubt; form 1)	≤ 0.002 µg/mL	0.12 µg/mL (≈ 0.144 µM)	1000 L/mg	2	0.5 µg/mL (≈ 0.602 µM)	MIC (Acinetobacter baumannii [8]): 0.004 µg/mL (≈ 0.00481 µM); MIC (Acinetobacter baumannii [9]): 0.004 µg/mL (≈ 0.00481 µM); Drug uptake [4]: 24.66 pmol; fold change (FC) (Acinetobacter baumannii [10]): 2; fold change (FC) (Acinetobacter baumannii [11]): 2
CO[C@H]1/C=C/O[C@@]2(C)Oc3c(C)c(O)c4c(c3C2=O)C2=NC3(CCN(C(C)(C)C)CC3)NC2=C(NC(=O)/C(C)=C\C=C\[C@H](C)[C@H](O)[C@@H](C)[C@@H](O)[C@@H](C)[C@H](OC(C)=O)[C@@H]1C)C4=O	0.002 µg/mL (≈ 0.00236 µM)	0.06 µg/mL (≈ 0.0708 µM)	500 L/mg	–	0.5 µg/mL (≈ 0.59 µM)	Activity (Staphylococcus aureus [12]): Active; Drug uptake [4]: 32.73 pmol
CO[C@H]1/C=C/O[C@@]2(C)Oc3c(C)c(O)c4c(c3C2=O)C2=NC3(CCN(CCC(C)C)CC3)NC2=C(NC(=O)/C(C)=C\C=C\[C@H](C)[C@H](O)[C@@H](C)[C@@H](O)[C@@H](C)[C@H](OC(C)=O)[C@@H]1C)C4=O	0.016 µg/mL (≈ 0.0186 µM)	–	–	–	0.5 µg/mL (≈ 0.581 µM)	Activity (Staphylococcus aureus [12]): Active
CO[C@H]1/C=C/O[C@@]2(C)Oc3c(C)c(O)c4c(c3C2=O)C2=NC3(CCNCC3)NC2=C(NC(=O)/C(C)=C\C=C\[C@H](C)[C@H](O)[C@@H](C)[C@@H](O)[C@@H](C)[C@H](OC(C)=O)[C@@H]1C)C4=O	0.25 µg/mL (≈ 0.316 µM)	0.05 µg/mL (≈ 0.0632 µM)	4 L/mg	–	0.5 µg/mL (≈ 0.632 µM)	MIC (Acinetobacter baumannii [8]): 1 µg/mL (≈ 1.26 µM); fold change (FC) (Staphylococcus aureus [1]): 2; MIC (Acinetobacter baumannii [9]): 1 µg/mL (≈ 1.26 µM); Drug uptake [4]: 0.47 pmol
CO[C@H]1/C=C/O[C@@]2(C)Oc3c(C)c(O)c4c(c3C2=O)C2=NC3(CCN(CCC(C)(C)C)CC3)NC2=C(NC(=O)/C(C)=C\C=C\[C@H](C)[C@H](O)[C@@H](C)[C@@H](O)[C@@H](C)[C@H](OC(C)=O)[C@@H]1C)C4=O	0.06 µg/mL (≈ 0.0686 µM)	0.17 µg/mL (≈ 0.194 µM)	16.67 L/mg	2	0.5 µg/mL (≈ 0.571 µM)	MIC (Acinetobacter baumannii [8]): 1 µg/mL (≈ 1.14 µM); MIC (Acinetobacter baumannii [9]): 1 µg/mL (≈ 1.14 µM); Drug uptake [4]: 9.55 pmol

Now from value to compound, other results behind:

MIC (Acinetobacter baumannii [2]; HUMC1, 20 h, read-out: MIC)	SMILES	IC50 [3]	1/MIC (Acinetobacter baumannii [5])	fold change (FC) (Staphylococcus aureus [6])	MIC (Acinetobacter baumannii [7])	other results
0.016 µg/mL (≈ 0.0183 µM)	CO[C@H]1/C=C/O[C@@]2(C)Oc3c(C)c(O)c4c(c3C2=O)C2=NC3(CCN(C5CCCCC5)CC3)NC2=C(NC(=O)/C(C)=C\C=C\[C@H](C)[C@H](O)[C@@H](C)[C@@H](O)[C@@H](C)[C@H](OC(C)=O)[C@@H]1C)C4=O	–	–	–	–	fold change (FC) (Staphylococcus aureus [1]): 2
0.008 µg/mL (≈ 0.00929 µM)	CCC(C)(C)N1CCC2(CC1)N=C1C(=C3NC(=O)/C(C)=C\C=C\[C@H](C)[C@H](O)[C@@H](C)[C@@H](O)[C@@H](C)[C@H](OC(C)=O)[C@H](C)[C@@H](OC)/C=C/O[C@@]4(C)Oc5c(C)c(O)c(c1c5C4=O)C3=O)N2	–	–	2	–	–
0.016 µg/mL (≈ 0.0199 µM)	CO[C@H]1/C=C/O[C@@]2(C)Oc3c(C)c(O)c4c(c3C2=O)C2=NC3(CCN(C)CC3)NC2=C(NC(=O)/C(C)=C\C=C\[C@H](C)[C@H](O)[C@@H](C)[C@@H](O)[C@@H](C)[C@H](OC(C)=O)[C@@H]1C)C4=O	–	–	2	–	–
0.125 µg/mL (≈ 0.144 µM)	CO[C@H]1/C=C/O[C@@]2(C)Oc3c(C)c(O)c4c(c3C2=O)C2=NC3(CCN(c5ccccc5)CC3)NC2=C(NC(=O)/C(C)=C\C=C\[C@H](C)[C@H](O)[C@@H](C)[C@@H](O)[C@@H](C)[C@H](OC(C)=O)[C@@H]1C)C4=O	–	–	–	–	fold change (FC) (Staphylococcus aureus [1]): 2
≤ 0.002 µg/mL	CO[C@H]1/C=C/O[C@@]2(C)Oc3c(C)c(O)c4c(c3C2=O)C2=NC3(CCN(C5CCCC5)CC3)NC2=C(NC(=O)/C(C)=C\C=C\[C@H](C)[C@H](O)[C@@H](C)[C@@H](O)[C@@H](C)[C@H](OC(C)=O)[C@@H]1C)C4=O (stereo in doubt; form 1)	–	–	2	–	–
0.004 µg/mL (≈ 0.00488 µM)	CCN1CCC2(CC1)N=C1C(=C3NC(=O)/C(C)=C\C=C\[C@H](C)[C@H](O)[C@@H](C)[C@@H](O)[C@@H](C)[C@H](OC(C)=O)[C@H](C)[C@@H](OC)/C=C/O[C@@]4(C)Oc5c(C)c(O)c(c1c5C4=O)C3=O)N2	–	–	2	–	–
0.016 µg/mL (≈ 0.0183 µM)	CO[C@H]1/C=C/O[C@@]2(C)Oc3c(C)c(O)c4c(c3C2=O)C2=NC3(CCN(CC5CCCC5)CC3)NC2=C(NC(=O)/C(C)=C\C=C\[C@H](C)[C@H](O)[C@@H](C)[C@@H](O)[C@@H](C)[C@H](OC(C)=O)[C@@H]1C)C4=O	–	–	–	–	fold change (FC) (Staphylococcus aureus [1]): 2
